The first assay deals with T1, Cytochrome P450 1B1 (Homo sapiens, UniProt Q16678).
T1 sequence (Q16678 whole entry): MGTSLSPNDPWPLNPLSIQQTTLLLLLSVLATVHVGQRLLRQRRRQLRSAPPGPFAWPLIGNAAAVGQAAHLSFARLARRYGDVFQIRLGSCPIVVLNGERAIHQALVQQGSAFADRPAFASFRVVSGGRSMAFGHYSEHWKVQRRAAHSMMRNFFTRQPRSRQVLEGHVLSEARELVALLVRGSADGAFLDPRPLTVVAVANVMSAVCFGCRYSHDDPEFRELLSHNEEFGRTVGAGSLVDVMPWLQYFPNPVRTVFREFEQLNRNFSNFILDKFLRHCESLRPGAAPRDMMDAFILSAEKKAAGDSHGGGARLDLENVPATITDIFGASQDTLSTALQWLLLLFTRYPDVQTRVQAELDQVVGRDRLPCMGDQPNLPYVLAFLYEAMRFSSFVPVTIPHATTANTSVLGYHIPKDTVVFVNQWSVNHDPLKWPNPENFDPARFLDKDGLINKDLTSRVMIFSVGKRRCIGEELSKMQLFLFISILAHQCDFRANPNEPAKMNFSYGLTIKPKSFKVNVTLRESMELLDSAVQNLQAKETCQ
In words: Inhibition of human CYP1B1 assessed as reduction in 7-ethoxyresorufin O-deethylation activity by fluorescence based EROD assay. The method, boiled down: (§1)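 Recombinant human CYP1B1, 1A1 and 1A2 in a standard EROD assay. NADPH regeneration system: 1.3 mM NADP+, 3.3 mM G-6-P, 0.5 U/mL G6-PD. Incubation time 35 min for CYP1B1, 15 min for 1A1 and 50 min for 1A2. IC50 by Probit analysis; selectivity taken as the ratio of IC50 values.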
Consider `COc1ccc(OC)c2c1c(OC)cc1c(=O)c(O)c(-c3cccc(F)c3)oc12`, for which the IC50 amounted to 0.3 nM.
Take `COc1ccc(OC)c2c1c(OC)cc1c(=O)c(OCCCCCCOC(=O)CN)c(-c3cccc(F)c3)oc12`: the IC50 turned out to be 68.8 nM.
On to `COc1ccc(OC)c2c1c(OC)cc1c(=O)c(O)c(-c3ccccc3F)oc12`, for which the IC50 was determined as 1.2 nM.
Same read-out and setting: the same measure for `COc1ccc(OC)c2c1c(OC)cc1c(=O)cc(-c3ccccc3Cl)oc12`: 1.1 nM; for `COc1ccc(OC)c2c1c(OC)cc1c(=O)cc(-c3ccccc3O)oc12`: 62.9 nM.
In the case of `COc1ccc(-c2cc(=O)c3cc(OC)c4c(OC)ccc(OC)c4c3o2)cc1`, the IC50 came to 1.1 nM.
Still for that read-out and setting: the same measure for `COc1cc(-c2cc(=O)c3cc(OC)c4c(OC)ccc(OC)c4c3o2)cc(OC)c1OC`: 9.8 nM; for `COc1ccc(-c2cc(=O)c3cc(OC)c4c(OC)ccc(OC)c4c3o2)cc1OC`: 2.5 nM; for `COc1ccc(OC)c2c1c(OC)cc1c(=O)c(O)c(-c3ccc(Cl)cc3)oc12`: 5 nM.
As to `COc1ccc(OC)c2c1c(OC)cc1c(=O)cc(-c3ccc(OCc4ccccc4)c(OCc4ccccc4)c3)oc12`, the 50% inhibitory concentration (IC50) was over 100000 nM.
In the case of `COc1ccc(OC)c2c1c(OC)cc1c(=O)c(O)c(-c3cccc(Cl)c3)oc12`, the IC50 stood at 3.5 nM.
Turning to `COc1ccc(OC)c2c1c(OC)cc1c(=O)cc(-c3cccc(Cl)c3)oc12`, the IC50 was 0.3 nM.

The species entered for the next assay is Homo sapiens. In words: Selectivity index, ratio of IC50 for human CYP1A1 to IC50 for human CYP1B1. In a few lines: (§2)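 Recombinant human CYP1B1, 1A1 and 1A2 in a standard EROD assay. 7-Ethoxyresorufin fixed at 150 nM. NADPH regeneration system: 1.3 mM NADP+, 3.3 mM G-6-P, 0.5 U/mL G6-PD. Incubation time 35 min for CYP1B1, 15 min for 1A1 and 50 min for 1A2. Resorufin fluorescence read at ex 545 / em 590 nm. IC50 by Probit analysis; selectivity taken as the ratio of IC50 values.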
Take `COc1ccc(OC)c2c1c(OC)cc1c(=O)c(O)c(-c3cccc(F)c3)oc12`: the Ratio IC50 was found to be 223.
Consider `COc1ccc(OC)c2c1c(OC)cc1c(=O)c(OCCCCCCOC(=O)CN)c(-c3cccc(F)c3)oc12`, for which the Ratio IC50 came to 0.53.
`COc1ccc(OC)c2c1c(OC)cc1c(=O)c(O)c(-c3ccccc3F)oc12`: the Ratio IC50 worked out at 23.
With `COc1ccc(OC)c2c1c(OC)cc1c(=O)cc(-c3ccccc3Cl)oc12`, the Ratio IC50 is 17.5.
Regarding `COc1ccc(OC)c2c1c(OC)cc1c(=O)cc(-c3ccccc3O)oc12`, the Ratio IC50 came to 0.19.
On the same count and under the same terms, for `COc1ccc(-c2cc(=O)c3cc(OC)c4c(OC)ccc(OC)c4c3o2)cc1` the value was 12; for `COc1cc(-c2cc(=O)c3cc(OC)c4c(OC)ccc(OC)c4c3o2)cc(OC)c1OC`, 2.3; for `COc1ccc(-c2cc(=O)c3cc(OC)c4c(OC)ccc(OC)c4c3o2)cc1OC`, 4.6.
As to `COc1ccc(OC)c2c1c(OC)cc1c(=O)c(O)c(-c3ccc(Cl)cc3)oc12`, the Ratio IC50 amounted to 5.4.
Same read-out and setting: the same measure for `COc1ccc(OC)c2c1c(OC)cc1c(=O)c(O)c(-c3cccc(Cl)c3)oc12`: 13.
With `COc1ccc(OC)c2c1c(OC)cc1c(=O)cc(-c3cccc(Cl)c3)oc12`, the Ratio IC50 is 21.

In another assay the target is T2, Cytochrome P450 1A1 (Homo sapiens, UniProt P04798).
T2 sequence (P04798 whole entry): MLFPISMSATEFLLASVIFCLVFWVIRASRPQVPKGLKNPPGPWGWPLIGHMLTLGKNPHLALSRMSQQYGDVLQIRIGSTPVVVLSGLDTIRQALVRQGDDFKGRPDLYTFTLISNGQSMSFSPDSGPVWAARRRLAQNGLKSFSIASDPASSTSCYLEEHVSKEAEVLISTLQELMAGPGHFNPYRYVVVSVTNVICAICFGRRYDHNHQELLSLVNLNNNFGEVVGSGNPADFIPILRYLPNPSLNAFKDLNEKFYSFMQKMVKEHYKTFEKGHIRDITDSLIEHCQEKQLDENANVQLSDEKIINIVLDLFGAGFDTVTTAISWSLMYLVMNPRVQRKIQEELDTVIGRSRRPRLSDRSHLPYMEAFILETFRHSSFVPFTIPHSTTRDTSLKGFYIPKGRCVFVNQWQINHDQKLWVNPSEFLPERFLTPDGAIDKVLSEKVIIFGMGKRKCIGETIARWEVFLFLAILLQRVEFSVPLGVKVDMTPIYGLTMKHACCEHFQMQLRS
Briefly: Inhibition of human CYP1A1 assessed as reduction in 7-ethoxyresorufin O-deethylation activity by fluorescence based EROD assay. The format is ADME. In a few lines: as §2
Take `COc1ccc(OC)c2c1c(OC)cc1c(=O)c(O)c(-c3cccc(F)c3)oc12`: the IC50 came out at 66.9 nM.
As to `COc1ccc(OC)c2c1c(OC)cc1c(=O)c(OCCCCCCOC(=O)CN)c(-c3cccc(F)c3)oc12`, the IC50 stood at 36.2 nM.
On to `COc1ccc(OC)c2c1c(OC)cc1c(=O)c(O)c(-c3ccccc3F)oc12`, for which the half-inhibitory concentration (IC50) was 27.5 nM.
The same measure, in the same setting: the same measure for `COc1ccc(OC)c2c1c(OC)cc1c(=O)cc(-c3ccccc3Cl)oc12`: 19.2 nM; for `COc1ccc(OC)c2c1c(OC)cc1c(=O)cc(-c3ccccc3O)oc12`: 12.1 nM; for `COc1ccc(-c2cc(=O)c3cc(OC)c4c(OC)ccc(OC)c4c3o2)cc1`: 12.9 nM.
For `COc1cc(-c2cc(=O)c3cc(OC)c4c(OC)ccc(OC)c4c3o2)cc(OC)c1OC`, the 50% inhibitory concentration (IC50) was 22.5 nM.
On the same count and under the same terms, for `COc1ccc(-c2cc(=O)c3cc(OC)c4c(OC)ccc(OC)c4c3o2)cc1OC` the value was 11.5 nM.
Turning to `COc1ccc(OC)c2c1c(OC)cc1c(=O)c(O)c(-c3ccc(Cl)cc3)oc12`, the IC50 is 26.9 nM.
Regarding `COc1ccc(OC)c2c1c(OC)cc1c(=O)cc(-c3ccc(OCc4ccccc4)c(OCc4ccccc4)c3)oc12`, the IC50 turned out to be 535 nM.
On the same count and under the same terms, for `COc1ccc(OC)c2c1c(OC)cc1c(=O)c(O)c(-c3cccc(Cl)c3)oc12` the value was 46 nM; for `COc1ccc(OC)c2c1c(OC)cc1c(=O)cc(-c3cccc(Cl)c3)oc12`, 6.4 nM.

In another assay the target is T3, Cytochrome P450 1A2 (Homo sapiens, UniProt P05177).
T3 sequence (P05177 whole entry): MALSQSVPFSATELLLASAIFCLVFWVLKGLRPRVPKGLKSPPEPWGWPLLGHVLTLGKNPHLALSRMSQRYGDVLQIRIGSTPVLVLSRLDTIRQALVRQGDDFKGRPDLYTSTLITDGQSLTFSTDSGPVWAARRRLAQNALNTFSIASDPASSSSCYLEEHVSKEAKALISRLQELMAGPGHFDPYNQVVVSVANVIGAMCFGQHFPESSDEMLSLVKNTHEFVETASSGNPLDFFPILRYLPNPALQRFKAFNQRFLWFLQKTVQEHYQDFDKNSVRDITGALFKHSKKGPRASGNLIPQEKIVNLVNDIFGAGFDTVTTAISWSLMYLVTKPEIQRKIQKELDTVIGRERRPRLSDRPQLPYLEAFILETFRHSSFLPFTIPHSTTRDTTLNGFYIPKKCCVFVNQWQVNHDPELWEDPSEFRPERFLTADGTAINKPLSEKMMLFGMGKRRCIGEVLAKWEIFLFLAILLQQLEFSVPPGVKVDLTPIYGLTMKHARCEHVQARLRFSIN
Briefly: Inhibition of human CYP1A2 assessed as reduction in 7-ethoxyresorufin O-deethylation activity by fluorescence based EROD assay. The format is ADME. The method, boiled down: as §1
In the case of `COc1ccc(OC)c2c1c(OC)cc1c(=O)c(O)c(-c3cccc(F)c3)oc12`, the half-maximal inhibitory concentration (IC50) was determined as 26.5 nM.
`COc1ccc(OC)c2c1c(OC)cc1c(=O)c(OCCCCCCOC(=O)CN)c(-c3cccc(F)c3)oc12`: the concentration for half-maximal inhibition (IC50) was found to be 120 nM.
Turning to `COc1ccc(OC)c2c1c(OC)cc1c(=O)c(O)c(-c3ccccc3F)oc12`, the IC50 turned out to be 29.4 nM.
Turning to `COc1ccc(OC)c2c1c(OC)cc1c(=O)cc(-c3ccccc3Cl)oc12`, the IC50 was found to be 58 nM.
Regarding `COc1ccc(OC)c2c1c(OC)cc1c(=O)cc(-c3ccccc3O)oc12`, the half-maximal inhibitory concentration (IC50) turned out to be 50.6 nM.
With `COc1ccc(-c2cc(=O)c3cc(OC)c4c(OC)ccc(OC)c4c3o2)cc1`, the IC50 is 16.4 nM.
In the case of `COc1cc(-c2cc(=O)c3cc(OC)c4c(OC)ccc(OC)c4c3o2)cc(OC)c1OC`, the IC50 amounted to 23.5 nM.
Still for that read-out and setting: for `COc1ccc(-c2cc(=O)c3cc(OC)c4c(OC)ccc(OC)c4c3o2)cc1OC` the value was 19.3 nM; for `COc1ccc(OC)c2c1c(OC)cc1c(=O)c(O)c(-c3ccc(Cl)cc3)oc12`, 83.3 nM; for `COc1ccc(OC)c2c1c(OC)cc1c(=O)cc(-c3ccc(OCc4ccccc4)c(OCc4ccccc4)c3)oc12`, 96.9 nM.
The same measure, in the same setting: for `COc1ccc(OC)c2c1c(OC)cc1c(=O)c(O)c(-c3cccc(Cl)c3)oc12` the value was 42.5 nM; for `COc1ccc(OC)c2c1c(OC)cc1c(=O)cc(-c3cccc(Cl)c3)oc12`, 61.1 nM.

The next assay is filed under the species Homo sapiens. In words: Selectivity index, ratio of IC50 for human CYP1A2 to IC50 for human CYP1B1. The method, boiled down:
as §2
With `COc1ccc(OC)c2c1c(OC)cc1c(=O)c(O)c(-c3cccc(F)c3)oc12`, the Ratio IC50 turned out to be 88.
On the same count and under the same terms, for `COc1ccc(OC)c2c1c(OC)cc1c(=O)c(OCCCCCCOC(=O)CN)c(-c3cccc(F)c3)oc12` the value was 1.7; for `COc1ccc(OC)c2c1c(OC)cc1c(=O)c(O)c(-c3ccccc3F)oc12`, 25.
The same measure, in the same setting: for `COc1ccc(OC)c2c1c(OC)cc1c(=O)cc(-c3ccccc3Cl)oc12` the value was 53; for `COc1ccc(OC)c2c1c(OC)cc1c(=O)cc(-c3ccccc3O)oc12`, 0.8; for `COc1ccc(-c2cc(=O)c3cc(OC)c4c(OC)ccc(OC)c4c3o2)cc1`, 15.
In the case of `COc1cc(-c2cc(=O)c3cc(OC)c4c(OC)ccc(OC)c4c3o2)cc(OC)c1OC`, the Ratio IC50 turned out to be 2.4.
Take `COc1ccc(-c2cc(=O)c3cc(OC)c4c(OC)ccc(OC)c4c3o2)cc1OC`: the Ratio IC50 is 7.7.
Take `COc1ccc(OC)c2c1c(OC)cc1c(=O)c(O)c(-c3ccc(Cl)cc3)oc12`: the Ratio IC50 turned out to be 17.
In the case of `COc1ccc(OC)c2c1c(OC)cc1c(=O)c(O)c(-c3cccc(Cl)c3)oc12`, the Ratio IC50 is 12.
For the molecule `COc1ccc(OC)c2c1c(OC)cc1c(=O)cc(-c3cccc(Cl)c3)oc12`, the Ratio IC50 amounted to 204.

Values taken from ChEMBL document CHEMBL3421595, “Design and Synthesis of New α-Naphthoflavones as Cytochrome P450 (CYP) 1B1 Inhibitors To Overcome Docetaxel-Resistance Associated with CYP1B1 Overexpression” (J Med Chem, 2015).
